{"source": "ChEMBL document CHEMBL2203287", "about": "“Synthesis and biological evaluation of novel heterocyclic derivatives of combretastatin A-4” (Bioorg Med Chem Lett, 2012)", "key": {"SKv-a [1]": {"system": "SKv-a", "experiment": "Induction of microtubule depolymerization in human SKv-a cells at 10 '-6 M by confocal microscopy", "assay_type": "cell-based"}, "SKv-a [2]": {"system": "SKv-a", "experiment": "Mitotic arrest in human SKv-a cells at 5 uM after 24 hrs using propidium iodide by flow cytometry", "assay_type": "functional, cell-based", "summary_of_the_method": "(§1)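 Exponentially growing cells given 5×10^-6 M for 24 h, with 0.5% DMSO vehicle control. Cells detached with gentle Accutase, then stained in suspension with propidium iodide 0.05 mg/mL in citrate buffer with Nonidet P40 for 1 h at 4 °C. FACS on 20,000 cells for G1/S/G2/M distribution; run in triplicate.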"}, "[3]": {"experiment": "Inhibition of sheep brain tubulin assembly compound incubated for 10 mins at 37 degC followed by 5 mins incubation at 0 degC by turbidimetry", "set-up": "species or system Ovis aries"}, "HaCaT [4]": {"system": "HaCaT", "experiment": "Induction of microtubule depolymerization in human HaCaT cells at 10 '-6 M by confocal microscopy", "assay_type": "cell-based"}, "HaCaT [5]": {"system": "HaCaT", "experiment": "Mitotic arrest in human HaCaT cells at 5 uM after 24 hrs using propidium iodide by flow cytometry", "assay_type": "functional, cell-based", "summary_of_the_method": "as §1"}, "SKv-a [6]": {"system": "SKv-a", "experiment": "Induction of morphological changes in human SKv-a cells assessed as cell rounding at 10 '-6 M by confocal microscopy", "assay_type": "functional, cell-based", "summary_of_the_method": "(§2)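 Cells were fixed and immunostained for beta-tubulin with a monoclonal antibody, then detected with goat anti-mouse FITC secondary. Confocal optical sections were taken at ×63 objective magnification. Vehicle-treated controls were imaged in parallel.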"}, "[7]": {"experiment": "Induction of morphological changes in human SKv-a cells assessed as loss of radial distribution of structured microtubules at 10 '-6 M by confocal microscopy", "assay_type": "functional, cell-based", "summary_of_the_method": "as §2"}, "HaCaT [8]": {"system": "HaCaT", "experiment": "Antiproliferative activity against human HaCaT cells assessed as cell viability by MTT assay", "assay_type": "functional, cell-based", "summary_of_the_method": "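MTT read-out of metabolic activity, taken as the number of viable cells remaining after 72 h continuous exposure of cultured keratinocytes.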"}, "HaCaT [9]": {"system": "HaCaT", "experiment": "Induction of morphological changes in human HaCaT cells assessed as cell detachment at 10 '-6 M by confocal microscopy", "assay_type": "functional, cell-based", "summary_of_the_method": "as §2"}, "HaCaT [10]": {"system": "HaCaT", "experiment": "Induction of morphological changes in human HaCaT cells assessed as loss of radial distribution of structured microtubules at 10 '-6 M by confocal microscopy", "assay_type": "functional, cell-based", "summary_of_the_method": "as §2"}, "SKv-a [11]": {"system": "SKv-a", "experiment": "Induction of morphological changes in human SKv-a cells assessed as cell detachment at 10 '-6 M by confocal microscopy", "assay_type": "functional, cell-based", "summary_of_the_method": "as §2"}, "HaCaT [12]": {"system": "HaCaT", "experiment": "Induction of morphological changes in human HaCaT cells assessed as cell rounding at 10 '-6 M by confocal microscopy", "assay_type": "functional, cell-based", "summary_of_the_method": "as §2"}, "Ovis aries": {"species_on_record": "Ovis aries", "experiment": "Inhibition of sheep brain tubulin assembly at 32 uM incubated for 10 mins at 37 degC followed by 5 mins incubation at 0 degC by turbidimetry"}}, "note": "pIC50: −log10 of the molar value. Active and inactive are the calls of the source. No cut-off for these calls is given here.", "data": [{"smiles": "COc1cc(/C=C/c2cc3ccccc3s2)cc(OC)c1OC", "values": [{"measurement": "Activity", "setting": "SKv-a [1]", "value": "Active"}, {"measurement": "Activity", "setting": "SKv-a [2]", "value": "Active"}, {"measurement": "pIC50", "setting": "[3]", "value": 5.08}, {"measurement": "Activity", "setting": "HaCaT [4]", "value": "Active"}, {"measurement": "Activity", "setting": "HaCaT [5]", "value": "Active"}]}, {"smiles": "COc1cc(/C=C\\c2cc3ccccc3s2)cc(OC)c1OC", "values": [{"measurement": "Activity", "setting": "SKv-a [6]", "value": "Active"}, {"measurement": "Activity", "setting": "SKv-a [1]", "value": "Active"}, {"measurement": "Activity", "setting": "SKv-a [2]", "value": "Active"}, {"measurement": "Activity", "setting": "[7]", "value": "Active"}, {"measurement": "pIC50", "setting": "[3]", "value": 5.59}, {"measurement": "pIC50", "setting": "HaCaT [8]", "value": 7.80}, {"measurement": "Activity", "setting": "HaCaT [9]", "value": "Active"}, {"measurement": "Activity", "setting": "HaCaT [4]", "value": "Active"}, {"measurement": "Activity", "setting": "HaCaT [5]", "value": "Active"}, {"measurement": "Activity", "setting": "HaCaT [10]", "value": "Active"}, {"measurement": "Activity", "setting": "SKv-a [11]", "value": "Active"}, {"measurement": "Activity", "setting": "HaCaT [12]", "value": "Active"}]}, {"smiles": "COc1cc([C@@H]2c3cc4c(cc3C[C@H]3COC(=O)[C@@H]32)OCO4)cc(OC)c1OC", "note": "[DESOXYPODOPHYLLOTOXIN]", "values": [{"measurement": "pIC50", "setting": "[3]", "value": 5.77}]}, {"smiles": "COc1cc(/C=C\\c2cc3ccccc3[nH]2)cc(OC)c1OC", "values": [{"measurement": "pIC50", "setting": "[3]", "value": 4.68}]}, {"smiles": "COc1ccc(/C=C\\c2cc(OC)c(OC)c(OC)c2)cc1O", "note": "[COMBRETASTATIN A4]", "values": [{"measurement": "Activity", "setting": "SKv-a [1]", "value": "Active"}, {"measurement": "pIC50", "setting": "HaCaT [8]", "value": 9.00}, {"measurement": "Activity", "setting": "HaCaT [4]", "value": "Active"}]}, {"smiles": "COc1cc(/C=C\\c2cc3ccccc3o2)cc(OC)c1OC", "values": [{"measurement": "pIC50", "setting": "[3]", "value": 5.02}]}, {"smiles": "COc1cc(/C=C/c2cc3ccccc3o2)cc(OC)c1OC", "values": [{"measurement": "inhibition", "setting": "Ovis aries", "value": 23, "unit": "%"}]}, {"smiles": "COc1cc2c(c(OC)c1OC)-c1ccc(OC)c(=O)cc1[C@@H](NC(C)=O)CC2", "note": "[COLCHICINE]", "values": [{"measurement": "Activity", "setting": "SKv-a [6]", "value": "Active"}, {"measurement": "Activity", "setting": "SKv-a [1]", "value": "Active"}, {"measurement": "Activity", "setting": "[7]", "value": "Active"}, {"measurement": "pIC50", "setting": "HaCaT [8]", "value": 7.92}, {"measurement": "Activity", "setting": "HaCaT [9]", "value": "Active"}, {"measurement": "Activity", "setting": "HaCaT [4]", "value": "Active"}, {"measurement": "Activity", "setting": "HaCaT [10]", "value": "Active"}, {"measurement": "Activity", "setting": "SKv-a [11]", "value": "Active"}, {"measurement": "Activity", "setting": "HaCaT [12]", "value": "Active"}]}]}
